Experimental data from ChEMBL document CHEMBL1138680, “Phenoxyphenyl pyridines as novel state-dependent, high-potency sodium channel inhibitors” (J Med Chem, 2004).

Legend:
[1] = Ratio between Kr to Ki; type: functional
[2] = target: Sodium channel protein type 2 subunit alpha, Nav1.2 (Rattus norvegicus) (UniProt P04775); test: Dissociation constant for binding to resting state of rat brain NaIIa (rNav1.2) -B2 cell line stably expressed in HEK293 Cells
[3] = target: Sodium channel protein type 2 subunit alpha (Rattus norvegicus) (UniProt P04775); test: Dissociation constant for binding to inactivated state of rat brain NaIIa (rNav1.2) -B2 cell line stably expressed in HEK293 Cells
Rattus norvegicus [4] = organism: Rattus norvegicus; test: Inhibition of native TTX-R sodium currents in acutely dissociated rat dorsal root ganglion (DRG); type: functional
Outline: (§1)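 Acutely dissociated neurons from newborn Sprague Dawley rat pups were plated on poly-D-lysine and recorded for up to two weeks. The HEK-293 fractional-response protocol was used, but with a 1-s depolarizing prepulse and a 5-ms hyperpolarizing gap. Fractional responses were collected at three or more concentrations per drug. Ki came from a logistic fit of the partial concentration–inhibition curves.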

Rattus norvegicus [5] = organism: Rattus norvegicus; test: Inhibition of native TTX-S sodium currents in acutely dissociated rat dorsal root ganglion (DRG); type: functional; outline: as §1

Compound	Ratio [1]	kR [2]	Ki [3]	Inhibition activity (Rattus norvegicus [4])	Inhibition activity (Rattus norvegicus [5])
Cc1cc(OCCN2CCCCC2)cc(-c2ccc(Oc3ccc(F)cc3)cc2)n1	362	63.4 µM	170 nM	0.08 µM	0.14 µM
NC(=O)c1ccc(-c2ccc(Oc3ccc(F)cc3)cc2)nc1	–	–	3750 nM	–	–
NC(=O)N1c2ccccc2C=Cc2ccccc21 [CARBAMAZEPINE]	–	–	–	111 µM	28 µM
O=C(NCCN1CCCCC1)c1cccc(-c2ccc(Oc3ccc(F)cc3)cc2)n1	154	4.3 µM	20 nM	0.06 µM	–
Nc1nnc(-c2cccc(Cl)c2Cl)c(N)n1 [LAMOTRIGINE]	–	–	–	103 µM	38.4 µM
O=C(NCCN1CCCCC1)c1cncc(-c2ccc(Oc3ccc(F)cc3)cc2)c1	68	10.5 µM	150 nM	–	–
NC(=O)c1ccnc(-c2ccc(Oc3ccc(F)cc3)cc2)c1	–	–	2640 nM	–	–
O=C(NCCN1CCCCC1)c1ccc(-c2ccc(Oc3ccc(F)cc3)cc2)nc1	180	107 µM	590 nM	1.56 µM	1 µM

Now from value to compound, other results behind:

Ratio [1]	Compound	kR [2]	Ki [3]	Inhibition activity (Rattus norvegicus [4])	Inhibition activity (Rattus norvegicus [5])
90	COc1cc(C(=O)NCCN(C)C)nc(-c2ccc(Oc3ccc(F)cc3)cc2)c1	23 µM	250 nM	1.56 µM	0.18 µM
5	NC(=O)c1cccnc1-c1ccc(Oc2ccc(F)cc2)cc1	63.7 µM	13400 nM	–	–
24	COc1cc(C(N)=O)nc(-c2ccc(Oc3ccc(F)cc3)cc2)c1	87.7 µM	360 nM	–	–
94	NC(=O)c1cc(N2CCOCC2)cc(-c2ccc(Oc3ccc(F)cc3)cc2)n1	11.6 µM	120 nM	0.1 µM	0.06 µM
100	NC(=O)N/N=C/c1ccc(Oc2ccc(F)cc2)cc1	34 µM	350 nM	0.26 µM	0.25 µM
122	Cc1cc(N(C)C)cc(-c2ccc(Oc3ccc(F)cc3)cc2)n1	47.1 µM	386 nM	0.34 µM	0.53 µM
252	NC(=O)c1cccc(-c2ccc(Oc3ccc(F)cc3)cc2)n1	24.2 µM	90 nM	0.27 µM	0.1 µM
